From ChEMBL document CHEMBL4261516, “Design, synthesis and pharmacological evaluation of new 2-oxo-quinoline derivatives containing α-aminophosphonates as potential antitumor agents” (Medchemcomm, 2017)
pIC50: −log10 of the molar value. Active and inactive are the calls of the source. No cut-off for these calls is given here.

Tests used:
HepG2 [1] = experiment: Induction of apoptosis in human HepG2 cells assessed as viable cells at 10 uM after 24 hrs by annexin V/[…] staining-based fluorescent microscopic method (reference value: 91.31%); type: functional; conditions: HepG2, 24 h, read-out: Activity
HepG2 [2] = experiment: Upregulation of p21 expression in human HepG2 cells after 48 hrs by Western blot method; type: functional, cell-based
HepG2 [3] = experiment: Induction of apoptosis in human HepG2 cells assessed as viable cells at 8 uM after 24 hrs by annexin V/[…] staining-based fluorescent microscopic method (reference value: 91.31%); type: functional; conditions: HepG2, 24 h, read-out: Activity
HepG2 [4] = experiment: Induction of apoptosis in human HepG2 cells assessed as increase in intracellular calcium release at 10 uM after 24 hrs by Fluo-3 AM dye-based fluorescence microscopic method
HepG2 [5] = experiment: Induction of apoptosis in human HepG2 cells assessed as necrotic cells at 12 uM after 24 hrs by annexin V/[…] staining-based fluorescent microscopic method (reference value: 0.28%); type: functional
HepG2 [6] = experiment: Induction of apoptosis in human HepG2 cells assessed as viable cells at 12 uM after 24 hrs by annexin V/[…] staining-based fluorescent microscopic method (reference value: 91.31%); type: functional; conditions: HepG2, 24 h, read-out: Activity
HepG2 [7] = experiment: Induction of apoptosis in human HepG2 cells assessed as upregulation of caspase-9 levels at 8 to 12 uM after 24 hrs by Western blot method; type: functional, cell-based
Procedure, shortened: (§1)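 Treated HepG2 cells were lysed on ice in 1% SDS/Tris-HCl pH 7.5 buffer with EDTA, NaCl, PMSF, leupeptin and trypsin inhibitor, then cleared at 12,000 × g for 5 min. Protein was quantified by BCA, and 40–50 µg was run on 12% SDS-PAGE and blotted to PVDF. Membranes were blocked with 5% milk, incubated with primary antibody overnight at 4 °C and HRP secondary for 1 h. Detection by chemiluminescence with densitometry.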

HepG2 [8] = experiment: Induction of apoptosis in human HepG2 cells assessed as late apoptotic cells at 10 uM after 24 hrs by annexin V/[…] staining-based fluorescent microscopic method (reference value: 1.91%); type: functional
HepG2 [9] = experiment: Cytotoxicity against human HepG2 cells after 48 hrs by MTT assay; type: functional, cell-based; conditions: HepG2, 48 h
Procedure, shortened: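 HepG2, SK-OV-3, NCI-H460 and HL 7702 lines grown as monolayers in DMEM with 10% FBS plus penicillin/streptomycin at 37 °C, 5% CO2. Exponentially growing cells were seeded and exposed to the indicated concentrations for 48 h. MTT was then added for 4 h at 37 °C, formazan was dissolved in DMSO, and OD was read at 490 nm. Each concentration was run in triplicate wells, with three independent runs per line.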

HepG2 [10] = experiment: Induction of apoptosis in human HepG2 cells assessed as upregulation of PARP levels at 8 to 12 uM after 24 hrs by Western blot method; type: functional, cell-based
HepG2 [11] = experiment: Induction of apoptosis in human HepG2 cells assessed as upregulation of Bax levels at 8 to 12 uM after 24 hrs by Western blot method; type: functional, cell-based; procedure, shortened: as §1
HepG2 [12] = experiment: Cell cycle arrest in human HepG2 cells assessed as accumulation at S phase at 12 uM after 48 hrs by propidium iodide staining-based flow cytometric method (reference value: 30.49%); type: functional

**Q.** Which viability at 10 µM (HepG2 [1]) does the source give for `CCOP(=O)(Cc1ccc(/N=C/c2cc3cc(C)ccc3[nH]c2=O)cc1)OCC` here?
**A.** 56.3%

**Q.** And the Activity (HepG2 [2])?
**A.** Dose-dependent effect

**Q.** And the viability at 8 µM (HepG2 [3])?
**A.** 62.5%

**Q.** What about the Activity (HepG2 [4]) of the same compound?
**A.** Active

**Q.** And the Activity (HepG2 [5])?
**A.** 0.57%

**Q.** And the viability at 12 µM (HepG2 [6])?
**A.** 44.5%

**Q.** What about the Activity (HepG2 [7]) of the same compound?
**A.** Active

**Q.** And the Activity (HepG2 [8])?
**A.** 9.24%

**Q.** And the pIC50 (HepG2 [9])?
**A.** 5.00

**Q.** And the Activity (HepG2 [10])?
**A.** Active

**Q.** And the Activity (HepG2 [11])?
**A.** Active

**Q.** What about the Activity (HepG2 [12]) of the same compound?
**A.** 27.49%
